Rows were chosen to be rich in hits. Some 5.7% of all compounds tested hit in one or more screens of this group.
Beta apoptosis – blocks beta cell apoptosis; INS-1E cytokine-induced death, ATP luminescence, 48 h; percent of positive-control rescue, neutral wells zero; protection from apoptosis, % (concentration not given with the values); 300,000 tested, 0.8% active; AID 435005;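 active = Every replicate reaches about 75%, or at least half do and their mean reaches it too, limit read from the data; inconclusive = At least half of replicates reach the limit but their mean does not; inactive = Under half of replicates reach the limit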;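 note: 0% = cytokine-treated negative control wells and 100% = positive control rescue; higher means more ATP so stronger rescue from cytokine killing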
Mdm2 MdmX PPI – human Mdm2/MdmX binding inhibition. SaOS-2 split-luciferase Mdm2/MdmX complementation, luminescence. O15151+Q00987. inhibition, % at 8 µM. 330,000 tested, 3% active. AID 485346;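 active = inhibition of at least 50% at 8 µM in the primary screen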
Target sequence (O15151 whole entry, looked up): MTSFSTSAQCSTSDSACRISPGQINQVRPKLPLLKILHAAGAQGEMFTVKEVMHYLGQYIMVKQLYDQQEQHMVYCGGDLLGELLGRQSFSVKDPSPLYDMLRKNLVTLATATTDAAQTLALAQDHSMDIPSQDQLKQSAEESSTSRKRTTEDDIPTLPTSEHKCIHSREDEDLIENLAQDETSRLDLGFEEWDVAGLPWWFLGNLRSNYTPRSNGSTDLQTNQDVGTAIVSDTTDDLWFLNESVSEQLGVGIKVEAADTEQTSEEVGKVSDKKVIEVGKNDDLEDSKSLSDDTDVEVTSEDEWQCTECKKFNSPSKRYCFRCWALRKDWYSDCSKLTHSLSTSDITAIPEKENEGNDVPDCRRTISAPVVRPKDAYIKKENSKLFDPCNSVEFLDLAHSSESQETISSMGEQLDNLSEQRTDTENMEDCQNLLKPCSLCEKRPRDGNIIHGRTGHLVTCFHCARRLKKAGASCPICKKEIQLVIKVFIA
Target sequence (Q00987 whole entry, looked up): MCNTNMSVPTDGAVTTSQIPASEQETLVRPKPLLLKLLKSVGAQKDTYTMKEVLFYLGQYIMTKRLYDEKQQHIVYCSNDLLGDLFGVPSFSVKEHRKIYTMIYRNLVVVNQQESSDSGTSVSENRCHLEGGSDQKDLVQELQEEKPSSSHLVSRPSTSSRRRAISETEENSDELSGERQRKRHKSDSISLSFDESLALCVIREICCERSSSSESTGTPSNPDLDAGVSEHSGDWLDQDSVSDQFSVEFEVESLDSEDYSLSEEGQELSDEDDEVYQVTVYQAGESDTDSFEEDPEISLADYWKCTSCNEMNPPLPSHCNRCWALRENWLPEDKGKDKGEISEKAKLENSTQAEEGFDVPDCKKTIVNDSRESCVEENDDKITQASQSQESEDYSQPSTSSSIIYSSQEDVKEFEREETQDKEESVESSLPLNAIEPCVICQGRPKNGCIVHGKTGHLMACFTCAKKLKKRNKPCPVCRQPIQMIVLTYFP
CSC inhib – blocks cancer stem cells. cancer stem cell-like cells viability, luminescence. inhibition, % at 7.5 µM. 300,000 tested, 1.1% active. AID 2717; in the data active = inhibition above about 75%; inconclusive = no clear call, values can overlap the other calls; tested in HMLE shEcad cells
T cruzi inh – blocks replication of Trypanosoma cruzi. T. cruzi beta-gal in NIH3T3, luminescence, 90 h. inhibition, % (concentration not given with the values). 300,000 tested, 1.4% active. AID 1885;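 active = mean inhibition across valid replicates above about 55%, limit read from the data; inconclusive = mean below that limit but half or more replicates reach it; inactive = mean below it, under half of replicates reach it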;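 note: signal also drops with host cell toxicity which is not excluded here; 0% = plate median of DMSO wells and 100% = zero luminescence signal; higher percent means less beta-gal luminescence so fewer parasites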
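compound dosing = single 50 nL compound addition per well in DMSO | material = NIH/3T3 host cells with β-galactosidase reporter T. cruzi | input = 5,000 host fibroblasts per well | timing = ≥90 h infection period, 3 h prior cell attachment | read-out basis = percent inhibition of parasite-derived β-gal signal | detection = GalScreen β-gal luminescence, detergent lysis, 60 min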
Calb FLC – affects C. albicans growth with fluconazole | C. albicans CaCi-2 (fluconazole-resistant clinical isolate) + fluconazole, Alamar Blue growth, 48 h | growth inhibition, % (no concentration beside the values) | 300,000 tested, 0.57% active | AID 1979;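 active = growth inhibition above about 58% in most replicates, limit read from the data, passing the limit was not always enough; inconclusive = exactly half the replicates above a set limit; inactive = most replicates below a set limit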;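 note: all wells also contain fluconazole at 8 µg/ml as a sub-toxic cotreatment; 0% = median of DMSO wells and 100% = median of geldanamycin control wells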
SKKanGAS inh – SKKanGAS growth inhibition. inhibition, % at 7.5 µM. AID 1662. 300,000 tested, 1.3% active. S. pyogenes SKKanGAS, kanamycin growth, BacTiter-Glo, 6 h;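 active = mean replicate score, as percent of positive control median, at least 50; inconclusive = mean below 50 but one replicate at or above 50; inactive = mean and every replicate below 50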;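 note: strain carries kanamycin resistance gene driven by streptokinase promoter and grows in 40 µg/ml kanamycin; loss of luminescence reflects streptokinase promoter inhibition or plain growth inhibition; 0% = median of DMSO wells and 100% = positive control at its reference dose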
Starred values were filed as active, the others as inactive; ? = inconclusive; · = no result shown.

SMILES | Beta apoptosis | Mdm2 MdmX PPI | CSC inhib | T cruzi inh | Calb FLC | SKKanGAS inh
Brc1ccc(-c2ccc(/C=N/Nc3nc4ccccc4[nH]3)o2)cc1 | 23 | 3 | 51 | 62* | 50 | 89*
Cc1cccc2sc(NNC(=O)c3ccc(S(=O)(=O)N4CCCC(C)C4)cc3)nc12 (configuration not stated) | 102* | · | 128* | 34 | -1 | 91*
O=C1NC(=Nc2ccc(Cl)cc2)SC1Cc1cc(Cl)ccc1Cl (configuration not stated) | · | 2 | · | 12 | 9 | 82*
Cc1onc(-c2c(Cl)cccc2Cl)c1C(=O)N1CCc2ccccc2C1 | 2 | 6 | -12 | 23 | -6 | 4
CCCOc1ccc(C2C(C(=O)c3cc4ccccc4o3)=C(O)C(=O)N2c2cc(C)on2)cc1OC (configuration not stated) | -5 | -6 | -11 | -2 | 2 | 98*
O=C(Nc1nc(N2C(=O)c3ccccc3C2=O)n(-c2ccccc2)n1)c1ccc(Cl)cc1 | 3 | 2 | 9 | 3 | -6 | 56*
CNC(=O)NC(=O)C(C)OC(=O)c1c2c(nc3ccccc13)/C(=C/c1cccs1)CC2 (configuration not stated) | -4 | -1 | 94* | 2 | 5 | 23
Cc1ccc(NC(=S)NCc2ccc(Cl)cc2)c(C)c1 | 6 | 6 | -1 | -8 | -2 | 8
Cc1ccc(NC(=O)c2ccco2)c(NC(=O)c2ccccc2)c1 | -1 | -2 | -7 | -13 | -17 | -5
O=C(NNc1c(Cl)cc(Cl)cc1Cl)c1cccc([N+](=O)[O-])c1 | 113* | -5 | 21 | 13 | -5 | 7
CCn1c(C)nc2cc(C(=O)NNS(=O)(=O)c3c(F)cc(F)c(Cl)c3F)ccc21 | -3 | -35 | -3 | -32 | ? | 5
CC(=O)NS(=O)(=O)c1ccc(N=c2ssc3c2-c2ccc(C)cc2NC3(C)C)cc1 | -2 | 4 | 44 | 0 | 29 | 82*
CN1C(=O)c2cccc3c(S(=O)(=O)NCc4ccco4)ccc1c23 | 6 | 21 | -1 | 11 | 38 | 11
Cc1ccc(Sc2ccc(/C=C3/C(=O)NN(c4ccccc4)C3=O)o2)cc1 | 3 | -1 | 89* | -18 | -11 | -6
CC(C)NCC(O)COC1C2CC3CC(C2)CC1C3 (configuration not stated) | 2 | 13 | 9 | 62* | -37 | 6
O=C(Nc1nc2c(F)cc(F)cc2s1)C1CC1 | 2 | -10 | 5 | 58* | 1 | -1
CC[C@]1(c2ccccc2C)ON(c2ccccc2C(F)(F)F)C1=O | 8 | 47 | 18 | · | · | ·
O=C(N/N=C/c1c(O)n(-c2ccccc2Cl)c(=O)c2ccccc12)C1COc2ccccc2O1 (configuration not stated) | 13 | 16 | 25 | 1 | -8 | 79*
COc1ccc(CCN=C(N)NS(=O)(=O)c2ccc3ccccc3c2)cc1 | · | -15 | -2 | -6 | 12 | -2
O=C(CSc1nnc(-c2ccccc2O)n1Cc1ccccc1)NNC(=O)c1ccccc1O | -2 | 32 | 133* | 1 | ? | 8
CCn1c(NC(=O)c2ccccc2)nc2ccccc21 | 6 | -8 | 7 | -17 | 30 | 23
S=c1nc[nH]c2c1cnn2Cc1ccccc1 | -3 | 15 | -2 | -16 | 94* | 12
C=CCNC(=S)N/N=C/c1ccc(-c2ccc(OC)cc2)o1 | 14 | 17 | 10 | 91* | 104* | -20
Cc1ccccc1-n1nnnc1SCC(N)=O | -8 | -7 | -14 | -11 | 2 | 4
Cc1nnc(NC(=O)CN2CCN(Cc3ccccc3Cl)CC2)s1 | -1 | 3 | -11 | 20 | -6 | -2
SMILES | Beta apoptosis | Mdm2 MdmX PPI | CSC inhib | T cruzi inh | Calb FLC | SKKanGAS inh
CN1CCN(c2ncnc3c2c(-c2ccccc2)cn3-c2ccc(F)cc2)CC1 | 1 | 22 | 23 | 31 | 10 | -10
Cc1ccccc1NC(=S)NC1(C)CCS(=O)(=O)C1 (configuration not stated) | -1 | 1 | 10 | -3 | ? | -4
Cc1nn2c(nc(N3CCCCC3)c3ccccc32)c1C=O | -4 | 9 | 6 | 15 | 33 | 6
CCOC(=O)c1c(S(=O)(=O)N2CCCC(C(=O)Nc3ccc(C)cn3)C2)c(C)n(C)c1C (configuration not stated) | -3 | -15 | 1 | -1 | -8 | -13
CC(C)N(CCC(=O)c1ccc2ccccc2c1)Cc1ccccc1 | 65 | 36 | 75* | · | · | ·
O=[N+]([O-])c1cccc(/C=C/c2ccc3cccc(O)c3n2)c1 | 33 | -18 | 36 | 25 | -2 | 84*
Oc1ccccc1-c1cc(-c2ccccc2)n[nH]1 | -3 | -205 | · | · | · | ·
Cc1ccc(C(=O)NNC(=S)NC(=O)c2ccc(Cl)cc2Cl)cc1 | · | 30 | 17 | -9 | 40 | 98*
Cc1cc(NC(=O)COC(=O)c2cccc(O)c2)no1 | -3 | -29 | -5 | -4 | -4 | 9
COc1ccc(NC(=O)c2ccc(CN(c3cc(Cl)ccc3C)S(=O)(=O)c3ccccc3)cc2)cc1OC | -2 | 8 | 21 | · | -10 | 7
S=C1Nc2ccccc2Sc2ccc(Cl)cc21 | -6 | 35 | -14 | 1 | -11 | 69*
CN1/C(=C\C(=S)NC(=O)c2cccc(Br)c2)C(C)(C)c2ccccc21 | 116* | 16 | 10 | 47 | -38 | -7
CC(=O)Nc1ccc(OCC(O)Cn2c3ccccc3c3ccccc32)cc1 (configuration not stated) | -1 | 3 | 52 | 32 | 2 | -6
CC(C)(C)C(=O)N1CCN(c2nc3ccc(Cl)cc3s2)CC1 | · | -55 | · | 13 | 14 | -1
CC1=C(C#N)c2nc(N)c(C#N)c(C)c2/C1=C\c1ccc(C)cc1 | · | 30 | 31 | 24 | 11 | 71*
CCOC(=O)c1c(NC(=O)CN(CC)CC)sc2c1CCN(C(=O)OCC)C2 | 10 | 32 | 70 | 31 | -2 | 2
Cc1cc(NC(=O)C(C)SCC(=O)N(C)CC(=O)Nc2ccccc2C(F)(F)F)no1 (configuration not stated) | · | 18 | · | · | · | ·
COC(=O)c1[nH]c2cc(C)ccc2c1NC(=O)CN1CCc2cc(OC)c(OC)cc2C1 | -8 | 28 | -2 | 18 | 100* | 3
Cc1cccc2nc(-c3ccccc3)nc(N3CCC(O)(c4ccc(Cl)cc4)CC3)c12 | 3 | 41 | 5 | 60* | 27 | 29
CCN(c1ccccc1)S(=O)(=O)c1ccc(OC)c(NC(=O)CNCCc2ccccc2)c1 | 45 | 37 | 19 | 58* | 0 | -8
Cn1c(=O)c2c(-c3ccc(OC(F)F)cc3)cc(-c3ccccc3)nc2n(C)c1=O | -3 | -13 | -11 | 13 | -8 | 0
COc1ccc(-n2c(=O)c3c4c(sc3n3c(=S)[nH]nc23)CCC4)cc1 | 5 | 14 | -1 | -3 | 7 | 65*
CC(C)(C)N(NC(=O)Nc1ccc(F)cc1)C(=O)c1ccccc1 | · | -23 | · | -1 | -21 | -2
